HUVEC inhibit – inhibitors of human endothelial cell proliferation | HUVEC proliferation, CellTiter-Glo luminescence, 72 h; hits give low values | viability, % at 10 µM (by protocol) | 1.1% of 86,000 active | AID 648;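 active = viability at or below 30%; inactive = viability above 30%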
Jurkat tox 60K – cytotoxicity toward Jurkat cells | Jurkat E6.1 viability, ATP luminescence, 48 h | inhibition, % at 4 µM | 1.2% of 56,000 active | AID 463;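 active = inhibition above the mean inhibition of all tested compounds plus 3 SD, cut at about 28% in these data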
H69AR growth 86K – blocks growth of human H69AR lung tumor cells | H69AR lung tumor viability, ATP luminescence, 72 h; hits give low values | viability, % at 10 µM | 6% of 85,000 active;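 active = viability at or below 40%; inactive = viability above 40%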;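 also: multidrug resistant small cell line overexpressing MRP-1 efflux transporter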
Fibroblast inh – blocks proliferation of human lung fibroblasts | LL 47 human lung fibroblast viability, ATP luminescence; hits give low values | viability, % at 10 µM | 1.1% of 85,000 active;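 active = viability at or below 50% in the single dose screen; inactive = viability above 50%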;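 also: compound exposure lasted 72 h before the ATP readout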
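material = human LL 47 lung fibroblast cells | dosing = compounds added from tenfold dosing solution, 0.1% DMSO final | timing = overnight cell rest, 72 h compound treatment at 37 °C | measured by = CellTiter-Glo luminescence measuring cellular ATP | evaluation = % viability versus median cells-only luminescence | control set = cell-only wells, no compound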
A number is an active result; - = inactive; . = no result shown. Hits are enriched below; roughly 6.4% of the tested compounds scored in any of these assays.

SMILES	HUVEC inhibit	Jurkat tox 60K	H69AR growth 86K	Fibroblast inh
Cn1c(-c2ccc3c(c2)OCO3)cnc1NCc1cccc(Cl)c1	-	-	33	-
CC(c1ccccc1)C1C(C#N)=C(N)OC2=C1C(=O)CC(C)(C)C2 (configuration not stated)	-	-	-	-
O=c1cc(CSc2ccc(S(=O)(=O)N3CCCCC3)cn2)nc2sccn12	-	-	-	-
Cc1ccc(S(=O)(=O)Cc2cccc(C(=O)N3CCOCC3)c2)cc1	-	-	-	-
CCOC(=O)N1CCN(C(=O)c2ccc(C)c(S(=O)(=O)Nc3cccc(C)c3C)c2)CC1	-	-	40	-
CCCn1c(N2CCC(Cc3ccccc3)CC2)nc2c1c(=O)[nH]c(=O)n2C	-	-	-	-
O=C(OCC(=O)N1CCN(C(=O)c2ccco2)CC1)c1cc(-c2ccco2)nc2ccccc12	-	.	-	-
CCC1(C)Cc2c(sc3c2c2ncnn2c2nnc(SCC(=O)NCc4ccco4)n32)CO1 (configuration not stated)	-	.	37	-
CN1CCN(CC#CCn2c3ccccc3c3ccccc32)CC1	-	-	-	-
COc1cc(CNc2ccc(C)c(C)c2)cc(OC)c1OC	-	88	19	.
Cc1cc(N2C(=O)CCC2=O)ccc1NC(=O)c1cccs1	-	.	-	-
COc1ccc2oc(C(=O)C3CC3)c(NC(=O)CCCN3C(=O)c4ccccc4C3=O)c2c1	-	-	31	-
CC(C)(C)NC(=O)c1cccc(NC(=O)c2ccco2)c1	-	.	-	-
CCCCCCc1nc2ccccc2c(=O)n1NC(=O)c1c(O)c2cccc3c2n(c1=O)CC3	-	.	35.9	-
CCC1(C)OCC(Cn2c3ccccc3c3ccccc32)O1 (configuration not stated)	-	.	25.4	-
Cc1ccc(Nc2nc(Nc3ccc(C)cc3)nc(SC3=NCCS3)n2)cc1	-	.	11	-
c1ccc(-c2nc(CSc3n[nH]c(-c4cccs4)n3)cs2)cc1	-	.	-	-
CCC(O)CNc1nc(-n2nc(C)cc2C)nc2sc3c(c12)CCCC3 (configuration not stated)	-	-	8.4	-
Cc1ccc(NC(=O)c2cc(N3CCOCC3)nc3ccccc23)cc1	-	.	33.4	-
O=C(NCc1ccco1)c1c[nH]c2ccc(S(=O)(=O)N3CCOCC3)cc2c1=O	-	.	-	-
O=C(CN1CCN(Cc2ccccc2)CC1)c1c[nH]c2ccccc12	-	-	-	-
CCOC(=O)C1Cc2cc3c(cc2C1=O)CC(C(=O)OCC)C3=O (configuration not stated)	-	-	19.8	-
CC(=O)Cn1c(N2CCC(Cc3ccccc3)CC2)nc2c1c(=O)[nH]c(=O)n2C	-	-	-	-
CCCOP(=O)(OCCC)c1c([N+](=O)[O-])cc(C(F)(F)F)cc1[N+](=O)[O-]	11.5	.	39.0	18.6
COc1cccc(-c2nnc(Nc3nc4c(F)cccc4s3)o2)c1	15.6	-	-	-
SMILES	HUVEC inhibit	Jurkat tox 60K	H69AR growth 86K	Fibroblast inh
CCCc1ccc(Oc2cn[nH]c2-c2ccc(O)cc2O)cc1	-	-	29	-
CC(=O)N1CCN(c2ccc(NC(=O)c3ccc4c(c3)OCCO4)cc2)CC1	-	-	-	-
Cc1ccccc1Cn1ccc(NC(=O)c2cnn3c(C(F)(F)F)cc(-c4ccco4)nc23)n1	-	-	34	-
Cc1c(NC(=O)C2C3C=CC(C3)C2C(=O)O)c(=O)n(-c2ccccc2)n1C (configuration not stated)	-	.	-	-
COc1cc(C(=O)N2CCN(c3cccc(C)c3C)CC2)cc(OC)c1OC	.	93.5	.	.
O=S(=O)(c1ccccc1C(F)(F)F)N1CCOCC1	-	-	-	-
CCOc1cc(NC(=O)c2ccco2)c(OCC)cc1NC(=O)c1cc(OC)c(OC)c(OC)c1	-	-	-	-
OCC#CCSc1nnc(-c2ccc(Br)cc2)o1	-	-	-	-
O=c1cc(Nc2ccc3c(c2)OCCO3)[nH]c(=O)n1-c1ccc(Cl)cc1	-	-	8.8	-
CCCOc1ccc(-c2nnn(CC(=O)Nc3cccc(C(=O)OC)c3)n2)cc1	-	-	38.5	-
COc1ccc(CCNc2c(C)c(C)nc3ncnn23)cc1	.	92	.	.
COc1cc(CNc2cc(C)ccc2C)cc(OC)c1OC	-	-	-	-
O=C(CCS(=O)(=O)Cc1ccccc1)Nc1nc2c(s1)CCCC2	-	-	22	-
CSc1nnc(-c2sc3cc(C(F)(F)F)cnc3c2-c2ccccn2)n1C	-	.	-	-
CCCn1c(CNc2ccccc2O)nc2ccccc21	-	-	26.8	-
COc1ccc(N2CCN(Cc3nc(N)nc(Nc4ccc(C)c(Cl)c4)n3)CC2)cc1	-	-	23.0	-

Screening data as filed in PubChem BioAssay.
